Assay results published in ChEMBL document CHEMBL1123049, “Functionalized congeners of adenosine: preparation of analogues with high affinity for A1-adenosine receptors” (J Med Chem, 1985).

Target: T1, Adenosine receptor A1 (Rattus norvegicus, UniProt P25099)
T1 sequence (P25099 whole entry): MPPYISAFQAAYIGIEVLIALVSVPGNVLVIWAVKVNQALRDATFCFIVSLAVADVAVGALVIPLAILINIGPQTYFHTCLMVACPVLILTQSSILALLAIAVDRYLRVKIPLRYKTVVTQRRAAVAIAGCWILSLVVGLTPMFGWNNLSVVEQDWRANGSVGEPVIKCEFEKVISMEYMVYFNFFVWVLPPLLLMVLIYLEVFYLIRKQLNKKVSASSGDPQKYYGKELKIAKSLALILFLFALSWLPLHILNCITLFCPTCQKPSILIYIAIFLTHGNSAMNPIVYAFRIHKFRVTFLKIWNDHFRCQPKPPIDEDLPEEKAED
Assay: Inhibition of binding of 1 nM N6-[3H]cyclohexyladenosine to adenosine A1 receptor on rat cerebral cortical membranes.
Assay type: cell membranes, Membrane
Outline: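 Displacement of 1 nM N6-[3H]cyclohexyladenosine by a range of analogue concentrations, run in triplicate in at least two separate experiments. IC50 estimated graphically for each experiment. Values are mean ± SEM of two to four experiments.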

Row | Compound | Ki [nM]
1 | O=C(CCc1ccc(O)cc1)NCCNC(=O)Cc1ccc(NC(=O)Cc2ccc(Nc3ncnc4c3ncn4C3O[C@H](CO)[C@@H](O)[C@H]3O)cc2)cc1 (some centres not stated) | 4.5
2 | Cc1ccc(Nc2ncnc3c2ncn3C2O[C@H](CO)[C@@H](O)[C@H]2O)cc1 (some centres not stated) | 2.5
3 | COc1ccc(Nc2ncnc3c2ncn3[C@@H]2O[C@H](CO)[C@@H](O)[C@H]2O)cc1 | 2.3
4 | CNC(=O)CNC(=O)C(Cc1ccc(NC(=O)Cc2ccc(Nc3ncnc4c3ncn4C3O[C@H](CO)[C@@H](O)[C@H]3O)cc2)cc1)NC(=O)OC(C)(C)C (some centres not stated) | 13
5 | COC(=O)C(Cc1ccc(NC(=O)Cc2ccc(Nc3ncnc4c3ncn4C3O[C@H](CO)[C@@H](O)[C@H]3O)cc2)cc1)NC(=O)C(F)(F)F (some centres not stated) | 18
6 | O=C(O)Cc1ccc(Nc2ncnc3c2ncn3C2O[C@H](CO)[C@@H](O)[C@H]2O)cc1 (some centres not stated) | 210
7 | CC(=O)NCCNC(=O)Cc1ccc(NC(=O)Cc2ccc(Nc3ncnc4c3ncn4C3O[C@H](CO)[C@@H](O)[C@H]3O)cc2)cc1 (some centres not stated) | 9.3
8 | O=C(CCCCC1SCC2NC(=O)NC21)NCCNC(=O)Cc1ccc(NC(=O)Cc2ccc(Nc3ncnc4c3ncn4C3O[C@H](CO)[C@@H](O)[C@H]3O)cc2)cc1 (some centres not stated) | 11.4
9 | OC[C@H]1O[C@@H](n2cnc3c(Nc4ccccc4)ncnc32)[C@H](O)[C@@H]1O [N6-PHENYLADENOSINE] | 3.2

Next, values leading:

Row | Ki [nM] | Compound
10 | 4.5 | NNC(=O)Cc1ccc(NC(=O)Cc2ccc(Nc3ncnc4c3ncn4C3O[C@H](CO)[C@@H](O)[C@H]3O)cc2)cc1 (some centres not stated)
11 | 2 | Cc1cccc(NC(=O)Cc2ccc(Nc3ncnc4c3ncn4C3O[C@H](CO)[C@@H](O)[C@H]3O)cc2)c1 (some centres not stated)
12 | 6.7 | CNC(=O)Cc1ccc(NC(=O)Cc2ccc(Nc3ncnc4c3ncn4C3O[C@H](CO)[C@@H](O)[C@H]3O)cc2)cc1 (some centres not stated)
13 | 1.7 | Cc1ccc(NC(=O)Cc2ccc(Nc3ncnc4c3ncn4C3O[C@H](CO)[C@@H](O)[C@H]3O)cc2)cc1 (some centres not stated)
14 | 15 | CCOC(=O)CNC(=O)Cc1ccc(Nc2ncnc3c2ncn3C2O[C@H](CO)[C@@H](O)[C@H]2O)cc1 (some centres not stated)
15 | 3.3 | O=C(Cc1ccc(Nc2ncnc3c2ncn3C2O[C@H](CO)[C@@H](O)[C@H]2O)cc1)Nc1ccc(C(F)(F)F)cc1 (some centres not stated)
16 | 6.8 | Cc1ccccc1NC(=O)Cc1ccc(Nc2ncnc3c2ncn3C2O[C@H](CO)[C@@H](O)[C@H]2O)cc1 (some centres not stated)
17 | 2.5 | COC(=O)Cc1ccc(NC(=O)Cc2ccc(Nc3ncnc4c3ncn4C3O[C@H](CO)[C@@H](O)[C@H]3O)cc2)cc1 (some centres not stated)
